CHO parental Ca: counter-screen: ATP calcium response change in parental CHO cells; parental CHO-K1, ATP-induced calcium, Fluo-8 fluorescence; inhibition, % at 5.6 µM; hit rate 0.63% among 330,000; AID 463079;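 active = inhibition above that plate's mean sample inhibition plus 3 SD, cut at about 26% in these data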;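 note: 0% = ATP-challenged DMSO wells and 100% = DMSO wells without ATP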
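material = parental CHO cells | also added = ATP as calcium-mobilizing challenge | dosing = single point at 5.6 µM | detection = intracellular calcium via Fluo-8 no-wash fluorescent dye | read-out = % inhibition | benchmarks = low control ATP plus DMSO, high control DMSO only | repeats = one well per compound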
OX1R antag-1: blocks the human orexin 1 receptor; O43613; OX1R-expressing cells, FRET antagonist read-out; inhibition, % at 6.6 µM; hit rate 1.8% among 330,000; AID 485270; in the data active = inhibition mostly above about 38%, no sharp cut-off; inactive = mostly below about 40%;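 note: 0% = agonist challenge alone and 100% = reference antagonist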
Target sequence (O43613 whole entry, looked up): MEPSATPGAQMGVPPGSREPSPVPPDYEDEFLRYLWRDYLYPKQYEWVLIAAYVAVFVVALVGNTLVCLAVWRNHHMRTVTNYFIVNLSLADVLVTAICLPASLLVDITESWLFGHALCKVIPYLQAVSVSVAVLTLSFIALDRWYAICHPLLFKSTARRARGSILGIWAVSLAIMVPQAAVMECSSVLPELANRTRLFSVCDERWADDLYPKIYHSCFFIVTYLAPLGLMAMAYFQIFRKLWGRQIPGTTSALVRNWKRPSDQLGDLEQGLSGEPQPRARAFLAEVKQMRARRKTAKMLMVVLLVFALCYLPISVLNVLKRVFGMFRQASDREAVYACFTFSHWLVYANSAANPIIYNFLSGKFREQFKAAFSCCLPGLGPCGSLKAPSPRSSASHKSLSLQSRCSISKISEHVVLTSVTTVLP
GPR7 antag: antagonists of human GPR7 (neuropeptides B/W receptor 1); P48145; hit rate 1.1% among 290,000; GPR7-expressing cells, fluorescence antagonist assay; AID 1861; inhibition, % at 4.4 µM; in the data active = inhibition above about 16%, passing the limit was not always enough;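 note: cells stimulated with the agonist NPW; 0% = agonist with vehicle and 100% = vehicle without agonist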
OX1R antag-2: blocks the human orexin 1 receptor | hit rate 0.43% among 330,000 | O43613 | inhibition, % at 5 µM | CHO/OX1R cells, Fluo-8 calcium fluorescence, orexin A | AID 434989;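 active = inhibition above its plate's threshold, mean inhibition of all tested compounds on the plate plus 3 SD, cut at about 37% in these data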;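 note: 0% = orexin A challenge wells and 100% = SB-334867-A antagonist wells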
TAAR1 antag: antagonists of human TAAR1; Q96RJ0; CHO RD-HGA16 TAAR1, Fluo-8 calcium fluorescence, antagonist; inhibition, % at 3 µM; hit rate 1.5% among 360,000;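 active = inhibition above a per-plate cutoff, the mean inhibition of test compounds on that plate plus 3 SD, cut at about 49% in these data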;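 note: 0% = DMSO plus EC80 beta-PEA response and 100% = DMSO alone without agonist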
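Test system – hTAAR1-expressing CHO RD-HGA16 cells, Gα16-coupled · Also added – β-PEA at EC80 concentration, post-compound challenge · Compound – 3 µM, single point · Incubation – dye loading 75 min at 37 °C, then 30 min room temperature · Measured by – Fluo-8 intracellular calcium dye fluorescence, real-time kinetic reads · Benchmarks – vehicle and agonist controls · Replicates – singlicate, one well per test compound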
TAAR1 ag: agonists of human TAAR1. activation, % at 3 µM. CHO RD-HGA16 TAAR1, Fluo-8 calcium fluorescence; vehicle wells 0%, saturating PEA agonist 100%. hit rate 0.99% among 360,000. Q96RJ0;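 active = activation above the mean activation of all test compounds in the run plus 3 SD, cut at about 38% in these data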
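System: CHO RD-HGA16 cells carrying human TAAR1 plus Gα16; Incubation: 17-24 h seeding, 75 min 37 °C dye, 30 min RT; Measured by: Fluo-8 fluorescence, 5 s baseline then 140 s kinetic read; Control set: DMSO and PEA EC100; Replication: single well for each compound.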
The depositor's hits bear a star; x = no result given. A selection: hits, their analogues and other compounds. The true share with any hit is near 4.6%.

SMILES	CHO parental Ca	OX1R antag-1	GPR7 antag	OX1R antag-2	TAAR1 antag	TAAR1 ag
N#CCCn1cc(/C=N/O)c(-c2ccc(Cl)cc2)n1	-12.8	2.4	4.3	9.6	14.2	2.9
O=[N+]([O-])c1ccc(Nc2ccccn2)c([N+](=O)[O-])c1	-2.3	36.3*	-7.6	-13.2	-5.9	-0.3
COc1cc(CNCCc2ccccc2)ccc1OCC(=O)NC(C)(C)C	-11.5	10.2	-11.3	-39.1	-0.5	67.5*
CN(C)c1ccc(NC(=O)CSc2nnc(-c3cnccn3)n2C)cc1	-15.4	13.8	-6.7	-10.3	-34.6	0.0
Cc1nc2c(c(=O)c3ccccc3n2C)c(=O)n1-c1ccccc1	-8.6	7.5	-18.0	-20.9	-1.9	-1.4
CC1(C)NC(=O)N(CCCCOc2ccc(Cl)cc2C=O)C1=O	-9.3	18.0	12.8	-13.1	8.4	3.9
COC(=O)c1ccccc1S(=O)(=O)N(Cc1ccco1)Cc1cc2cc(OC)ccc2[nH]c1=O	-38.2	41.2*	-8.8	3.7	-4.2	8.3
O=C(c1ccc(Cl)c(S(=O)(=O)N2CCCCCC2)c1)N1CCN(c2ccccn2)CC1	-13.2	8.6	20.9*	-5.6	32.8	15.0
Cc1nc2ccc(C(=O)N3c4ccccc4CC3C)cc2s1 (stereo unspecified)	-5.3	20.4	-0.4	-4.4	-6.8	0.7
COc1ccc2c(c1OC)C(=O)N(c1cccc(C)c1)C2	-17.0	18.6	-6.6	-8.0	2.4	2.7
C(=N\NC1=Nc2cccc3cccc1c23)/c1cccnc1	-10.3	72.4*	-2.7	10.6	25.3	7.2
COc1ccc(OC)c(S(=O)(=O)NC(C)CCc2ccccc2)c1 (stereo unspecified)	-13.1	12.6	-16.4	-8.1	-12.2	-1.1
Cc1nn(-c2ccc(F)cc2)c(Cl)c1/C=C(/CC(=O)O)c1nc2ccccc2s1	x	x	x	x	-15.0	1.6
CCc1cc2cccc(C)c2nc1SCC(=O)NNC(=O)c1ccco1	-21.5	69.9*	-5.1	-0.1	-10.6	13.1
Oc1ccc(C[C@@H]2CNCCN2CCCCC2CCCCC2)cc1	19.6	4.8	x	-4.3	2.8	43.0*
O=C(Nc1ccc(Br)cc1)c1cccc(N2C(=O)C3C4C=CC(C4)C3C2=O)c1 (stereo unspecified)	-18.2	16.0	-3.2	-33.6	36.7	9.8
O=S(=O)(c1ccc2c(c1)OCCO2)N1CCN(c2ncnc3sccc23)CC1	40.4*	60.9	13.8	20.5	12.7	10.0
Nc1ccc(-c2nc3ncccc3o2)cc1	-11.3	3.7	1.7	-5.3	-1.8	-0.4
COc1cc(/C=C/c2nc3ccccc3c(=O)[nH]2)ccc1O	x	x	x	x	-11.5	7.3
CCOc1ncccc1C(=O)Nc1nnc(C)s1	-13.0	14.5	-4.8	1.4	-7.5	0.9
CCN(CC)c1nc(C=Cc2ccc(N(C)C)cc2)c2nccnc2n1	x	x	x	x	61.7*	61.3*
Cc1cccc(NC(=O)c2ccc(S(=O)(=O)N3CCCCCC3)cc2)n1	-9.3	6.3	x	-29.5	13.0	6.7
Cc1ccc(O)c(-c2cc(-c3cccc(Br)c3)n[nH]2)c1	54.1*	12.3	-15.2	23.6	6.5	-0.7
COc1ccc(Br)c(C(=O)Nc2nc3ccccc3[nH]2)c1	1.2	27.6	14.3	-18.6	-2.1	-0.8
S=C(NCc1ccccc1)N1CCN(c2cccc(Cl)c2)CC1	13.4	27.3	31.8*	20.1	12.5	5.7
SMILES	CHO parental Ca	OX1R antag-1	GPR7 antag	OX1R antag-2	TAAR1 antag	TAAR1 ag
COc1cc(NC(=O)C[n+]2ccc(C(=O)c3ccccc3)cc2)cc(OC)c1	-0.4	42.5*	x	4.9	4.6	-3.3
CCCCNC(=S)N(C)/N=C/c1ccc(OCC(=O)Nc2ccc(OC)cc2)c(OC)c1	9.2	24.7	-13.2	2.7	58.2*	15.7
COc1cc(NC(=O)C2CCN(S(=O)(=O)c3cccs3)CC2)cc(OC)c1	-1.7	51.2*	x	17.3	-3.0	3.4
CCn1c(SCC(=O)Nc2cccc(NC(C)=O)c2)nnc1-c1ccco1	-10.3	9.4	-5.8	-22.9	-25.5	1.2
CC(=O)Nc1cccc(NC(=O)CSc2nnc3ccc(-c4cccnc4)nn23)c1	4.7	75.2*	x	-8.2	-8.4	2.1
O=C(CNC(=O)c1ccccc1Cl)N/N=C/c1ccc([N+](=O)[O-])s1	-3.5	51.1*	-3.6	-24.5	-8.6	11.6
COc1ccc(NC(=O)Cn2c3ccccc3c3nc4n(c(=O)c32)CCS4)cc1OC	-13.9	25.2	-5.3	16.6	-11.6	0.1
CCOC(=O)COc1ccc2c3c(c(=O)oc2c1)CCCC3	-18.2	-9.6	-12.3	-32.3	-23.8	2.1
Cc1ccnc(NC(=O)c2ccc([N+](=O)[O-])s2)c1	2.9	69.6*	7.1	-8.6	-16.2	3.6
Cc1c(Cl)cccc1NC(=O)C(=O)NNC(=O)c1ccccc1F	23.8*	17.8	6.4	4.3	-13.0	2.0
COc1cc(OC)cc(C(=O)N[C@H](C(=O)OCC(=O)Nc2cccc(F)c2)C(C)C)c1	-18.8	11.3	21.3*	-26.3	22.6	2.1
CCCOC(=O)NC1C(NC(=O)OCCC)N(C)C(=O)N1C (stereo unspecified)	-5.9	5.2	-13.5	7.0	-3.5	0.5
O=C(NCCc1ccc(Cl)cc1)C1CCN(C(=O)N2CCOc3ccccc32)CC1	3.5	8.1	10.6	-8.0	49.9*	20.6
CCN1CCN(Cc2ccc(NC(=O)c3cc(NC(=O)c4ccno4)cc(OC)c3)cc2C(F)(F)F)CC1	-6.4	15.2	x	-17.1	13.9	6.6
c1ccc(-c2csc3ncnc(NCc4ccccn4)c23)cc1	1.2	16.9	-13.2	-13.3	52.9*	10.7
CC(C)Oc1cc(F)ccc1-c1cc(C(=O)Nc2cccc(C(F)(F)F)c2)[nH]n1	x	x	x	x	55.2*	1.1
CCNC(=O)C1CCCN(C(=O)c2ccccc2F)CC1 (stereo unspecified)	x	x	x	x	-4.5	1.1
O=C(Nc1ccc(S(=O)(=O)N2CCOCC2)cc1)c1cc(-c2ccccc2O)n[nH]1	-11.8	-5.1	-4.8	-3.4	54.1*	18.5
